Measurements as given in ChEMBL document CHEMBL1145753, “Identification of a potent and selective 5-HT(6) antagonist: one-step synthesis of (E)-3-(benzenesulfonyl)-2- (methylsulfanyl)pyrido[1,2-a]pyrimidin-4-ylidenamine from 2-(benzenesulfonyl)-3,3-bis(methylsulfanyl)acrylonitrile” (J Med Chem, 2003).
pIC50, pKd: −log10 of the molar value.

How the values were obtained:
[1] = target: 5-hydroxytryptamine receptor 6 (Homo sapiens, UniProt P50406); experiment: Binding affinity towards 5-hydroxytryptamine 6 receptor using [3H]- LSD as radioligand
In short: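 Membranes from HEK293 cells expressing recombinant human 5-HT6 receptor. Displacement of [3H]LSD binding measured; IC50 derived.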

[2] = Apparent dissociation constant was determined
In short: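 Human 5-HT6 receptor expressed in HEK293 cells with coexpressed Gα15, read out as 5-HT-stimulated Ca2+ mobilization. 5-HT EC50 was measured without antagonist and with increasing antagonist concentrations. Dose ratio is EC50 with antagonist divided by EC50 for 5-HT alone. Schild plot of log(dose ratio − 1) vs −log[antagonist]. Triplicate points; experiment repeated at least twice.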

[3] = target: Cytochrome P450 2C9 (Homo sapiens, UniProt P11712); experiment: Inhibition of recombinant human Cytochrome P450 2C9; type: ADME
In short: (§1)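 Recombinant human CYP enzymes with fluorogenic substrates. CYP1A2: 3-cyano-7-ethoxycoumarin deethylation. CYP2C9: 7-methoxy-4-trifluoromethylcoumarin dealkylation. CYP2D6: 3-[2-(N,N-diethyl-N-methylamino)ethyl]-7-methoxy-4-methylcoumarin demethylation. CYP3A4: benzoylresorufin or 7-benzyloxy-4-trifluoromethylcoumarin dealkylation, tested separately. IC50 for metabolism inhibition reported as mean ± SEM (n = 7).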

[4] = target: Cytochrome P450 2D6 (Homo sapiens, UniProt P10635); experiment: Inhibition of recombinant human Cytochrome P450 2D6; type: ADME; in short: as §1
[5] = target: T1, Cytochrome P450 1A2 (Homo sapiens, UniProt P05177); experiment: Inhibition of recombinant human Cytochrome P450 1A2; type: ADME; in short: as §1
T1 sequence (P05177 whole entry): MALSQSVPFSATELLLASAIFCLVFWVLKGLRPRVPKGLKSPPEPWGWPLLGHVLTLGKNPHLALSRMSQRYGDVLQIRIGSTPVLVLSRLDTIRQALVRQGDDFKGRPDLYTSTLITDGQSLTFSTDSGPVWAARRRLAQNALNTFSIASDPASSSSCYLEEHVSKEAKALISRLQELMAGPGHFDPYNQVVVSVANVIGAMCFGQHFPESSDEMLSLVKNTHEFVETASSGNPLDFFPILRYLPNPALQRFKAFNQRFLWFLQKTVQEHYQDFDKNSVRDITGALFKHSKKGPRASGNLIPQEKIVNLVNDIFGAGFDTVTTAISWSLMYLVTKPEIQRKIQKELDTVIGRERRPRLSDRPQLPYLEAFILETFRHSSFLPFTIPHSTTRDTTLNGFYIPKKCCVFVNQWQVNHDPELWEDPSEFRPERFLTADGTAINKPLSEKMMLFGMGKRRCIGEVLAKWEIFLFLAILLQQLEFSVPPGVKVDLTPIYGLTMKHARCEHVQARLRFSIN

[6] = target: T2, Cytochrome P450 3A4 (Homo sapiens, UniProt P08684); experiment: Inhibition of recombinant human Cytochrome P450 3A4 with BFC; type: ADME; in short: as §1
[7] = target: T2, Cytochrome P450 3A4; experiment: Inhibition of recombinant human Cytochrome P450 3A4 with BzRes; type: ADME; in short: as §1
[8] = target: Cytochrome P450 2C19 (Homo sapiens) (UniProt P33261); experiment: Inhibition of recombinant human Cytochrome P450 2C19
Sequence of Cytochrome P450 2C19 (Homo sapiens) (P33261 whole entry, looked up): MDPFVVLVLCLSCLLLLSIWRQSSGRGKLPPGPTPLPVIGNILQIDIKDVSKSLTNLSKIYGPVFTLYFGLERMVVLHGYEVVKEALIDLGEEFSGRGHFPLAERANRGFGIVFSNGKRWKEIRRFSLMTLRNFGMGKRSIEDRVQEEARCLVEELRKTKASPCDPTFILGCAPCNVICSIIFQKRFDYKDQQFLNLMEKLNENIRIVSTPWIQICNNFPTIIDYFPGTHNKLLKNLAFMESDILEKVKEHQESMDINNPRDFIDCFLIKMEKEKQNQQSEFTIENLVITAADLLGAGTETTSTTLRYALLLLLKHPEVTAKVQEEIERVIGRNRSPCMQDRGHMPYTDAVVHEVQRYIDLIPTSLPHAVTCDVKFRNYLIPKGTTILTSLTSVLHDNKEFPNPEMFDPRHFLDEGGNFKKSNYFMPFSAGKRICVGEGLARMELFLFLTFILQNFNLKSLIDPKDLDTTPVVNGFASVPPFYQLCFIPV

Sequence of 5-hydroxytryptamine receptor 6 (P50406 whole entry): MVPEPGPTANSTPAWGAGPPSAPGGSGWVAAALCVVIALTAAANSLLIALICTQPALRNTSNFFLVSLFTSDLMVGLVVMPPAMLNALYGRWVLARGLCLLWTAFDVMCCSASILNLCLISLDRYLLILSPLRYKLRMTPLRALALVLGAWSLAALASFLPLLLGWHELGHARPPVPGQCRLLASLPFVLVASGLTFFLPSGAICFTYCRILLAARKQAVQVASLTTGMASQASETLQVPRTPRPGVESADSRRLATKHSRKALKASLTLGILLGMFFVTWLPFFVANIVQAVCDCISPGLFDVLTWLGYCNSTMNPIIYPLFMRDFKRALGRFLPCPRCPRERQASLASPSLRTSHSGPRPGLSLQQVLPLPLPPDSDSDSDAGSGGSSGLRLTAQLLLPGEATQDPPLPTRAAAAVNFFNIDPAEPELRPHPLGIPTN
T2 sequence (P08684 whole entry): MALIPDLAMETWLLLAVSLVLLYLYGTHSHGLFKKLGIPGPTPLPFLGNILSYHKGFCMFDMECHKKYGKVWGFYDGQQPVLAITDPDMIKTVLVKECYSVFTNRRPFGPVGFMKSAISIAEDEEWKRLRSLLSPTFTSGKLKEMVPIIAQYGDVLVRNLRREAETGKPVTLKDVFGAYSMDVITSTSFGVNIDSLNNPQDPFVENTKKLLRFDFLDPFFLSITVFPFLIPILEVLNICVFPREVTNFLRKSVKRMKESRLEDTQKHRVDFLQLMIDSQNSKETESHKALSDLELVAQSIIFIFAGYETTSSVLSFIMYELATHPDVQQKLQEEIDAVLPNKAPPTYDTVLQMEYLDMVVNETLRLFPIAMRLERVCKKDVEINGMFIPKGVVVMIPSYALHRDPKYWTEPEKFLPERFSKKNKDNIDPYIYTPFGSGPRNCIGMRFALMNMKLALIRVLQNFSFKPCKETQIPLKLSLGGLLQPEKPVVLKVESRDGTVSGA
Sequence of Cytochrome P450 2D6 (P10635 whole entry): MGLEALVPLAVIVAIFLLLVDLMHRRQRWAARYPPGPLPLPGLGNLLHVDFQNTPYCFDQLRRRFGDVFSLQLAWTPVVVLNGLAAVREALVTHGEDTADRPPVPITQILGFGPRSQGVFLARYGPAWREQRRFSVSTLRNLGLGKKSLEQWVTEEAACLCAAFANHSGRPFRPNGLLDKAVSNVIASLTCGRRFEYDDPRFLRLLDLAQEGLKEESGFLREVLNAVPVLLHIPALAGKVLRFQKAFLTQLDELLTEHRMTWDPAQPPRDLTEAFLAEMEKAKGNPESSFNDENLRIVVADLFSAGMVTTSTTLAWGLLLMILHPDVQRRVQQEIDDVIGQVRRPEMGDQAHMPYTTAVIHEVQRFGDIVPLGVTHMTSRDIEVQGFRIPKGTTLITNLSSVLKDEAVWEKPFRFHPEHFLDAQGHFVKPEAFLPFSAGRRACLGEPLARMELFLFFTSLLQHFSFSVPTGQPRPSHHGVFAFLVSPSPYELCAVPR
Sequence of Cytochrome P450 2C9 (P11712 whole entry): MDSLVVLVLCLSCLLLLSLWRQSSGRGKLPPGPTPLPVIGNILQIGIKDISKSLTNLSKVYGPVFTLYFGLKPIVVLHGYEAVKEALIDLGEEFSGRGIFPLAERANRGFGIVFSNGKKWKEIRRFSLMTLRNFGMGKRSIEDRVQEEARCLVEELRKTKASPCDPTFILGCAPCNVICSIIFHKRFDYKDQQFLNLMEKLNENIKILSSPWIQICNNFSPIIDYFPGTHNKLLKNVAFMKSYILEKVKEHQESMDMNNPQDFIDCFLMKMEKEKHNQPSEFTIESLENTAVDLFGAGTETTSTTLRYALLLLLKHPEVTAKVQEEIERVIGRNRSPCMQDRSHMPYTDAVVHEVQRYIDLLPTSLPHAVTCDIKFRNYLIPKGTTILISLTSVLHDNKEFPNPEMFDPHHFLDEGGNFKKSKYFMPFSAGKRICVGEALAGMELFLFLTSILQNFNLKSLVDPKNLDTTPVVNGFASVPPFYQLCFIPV

Compound	pIC50 [1]	other results
CCc1ccn2c(=N)c(S(=O)(=O)c3ccccc3)c(SC)nc2c1	7.15	
N#C/C(=C\Nc1ccccn1)S(=O)(=O)c1ccccc1	6.28	
CSc1nc2c(Br)cc(C)cn2c(=N)c1S(=O)(=O)c1ccccc1	6.57	
CSc1nc2c3ccccc3ccn2c(=N)c1S(=O)(=O)c1ccccc1	7.16	
CCCS(=O)(=O)c1c(SC)nc2ccccn2c1=N	5.45	
CSc1nc2ccc(F)cn2c(=N)c1S(=O)(=O)c1ccccc1	7.06	

Continued by rising pIC50 [1], values first:

pIC50 [1]	Compound	other results
7.10	CSc1nc2ccccn2c(=N)c1S(=O)(=O)c1ccc2ccccc2c1	
7.58	CNc1cc(NS(=O)(=O)c2ccc(N)cc2)nc(NC)n1	
8.40	CSc1nc2ccccn2c(=N)c1S(=O)(=O)c1ccccc1	pKd [2]: 8.33; pIC50 [3]: 4.62; pIC50 [4]: < 4.40; pIC50 [5]: < 4.40; pIC50 [6]: < 4.40; pIC50 [7]: < 4.40; pIC50 [8]: 6.07
